An excerpt weighted towards active compounds, which were near 3.7% of everything screened.
KCNK3 inh = human KCNK3 channel inhibitors, primary screen, CHO cells, FluxOR thallium flux, B-score; AID 602410, 2012; 340,000 tested, 0.84% active; B-score at 10 µM; Potassium channel subfamily K member 3 (Homo sapiens), O14649; FluxOR fluorescence; active compounds read low;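 active = B-score under library mean minus 4 SD, starting fluorescence ratio at most library mean plus 5 SD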;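 also: more negative B-score means stronger inhibition of thallium flux through KCNK3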
Kir21 inh = inhibitors of mouse Kir2.1 inward-rectifier potassium channel | Inward rectifier potassium channel 2 (Mus musculus), P35561 | HEK293-Kir2.1, FluxOR thallium flux fluorescence; active compounds read low | B-score at 10 µM | 310,000 tested, 0.85% active | AID 1672, 2009;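 active = fluorescence ratio B-score at or below minus 3 SD of library scores, with starting-brightness B-score within 2 SD, cut at about -4.2 in these data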;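 also: channel flux triggered by added potassium and thallium sulfate stimulus; B-score of peak minus minimum fluorescence over baseline after thallium stimulus; more negative B-score means stronger Kir2.1 block with less thallium influx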
Target sequence (P35561 whole entry, looked up): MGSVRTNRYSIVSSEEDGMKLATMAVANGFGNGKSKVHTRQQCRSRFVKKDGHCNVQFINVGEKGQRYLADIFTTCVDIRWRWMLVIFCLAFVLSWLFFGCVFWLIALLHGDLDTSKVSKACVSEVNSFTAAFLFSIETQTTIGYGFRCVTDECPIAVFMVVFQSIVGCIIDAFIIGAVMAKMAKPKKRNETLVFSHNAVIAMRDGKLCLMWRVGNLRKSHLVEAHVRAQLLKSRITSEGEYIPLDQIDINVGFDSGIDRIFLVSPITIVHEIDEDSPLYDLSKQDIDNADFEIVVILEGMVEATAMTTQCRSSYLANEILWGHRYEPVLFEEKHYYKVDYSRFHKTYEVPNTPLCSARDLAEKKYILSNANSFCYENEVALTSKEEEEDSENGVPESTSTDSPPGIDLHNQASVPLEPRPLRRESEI
KCNQ1 pot = potentiators or activators of KCNQ1 channel, primary screen, cell-based, thallium flux, high-throughput | Potassium voltage-gated channel subfamily KQT member 1 (Homo sapiens), P51787 | CHO-K1 KCNQ1, thallium flux FluxOR fluorescence; active compounds read high | AID 2648, 2010 | 310,000 tested, 0.35% active | B-score at 10 µM;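 active = fluorescence ratio B-score, a plate-corrected score, at least three library SD, with initial intensity B-score within 5 SD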
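assay system = KCNQ1-transfected CHO-K1 cells | medium = assay buffer with matched DMSO | probe or stimulus = depolarizing K+/Tl+ stimulus, K2SO4 and Tl2SO4 each 12.5 mM in 5x stock | dosing = single dose | incubation = dye 90 min, compound 20 min, room temperature | detection = kinetic FluxOR fluorescence, 10 s baseline plus 110 s post-stimulus | evaluation = ratio B score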
hERG protect = hERG rescue from dofetilide block, primary screen, cell-based, CHO-hERG, FluxOR thallium flux, dofetilide IC70; activation (rescue from dofetilide block), less the hit threshold, % at 10 µM; Voltage-gated inwardly rectifying potassium channel KCNH2 (Homo sapiens), Q12809; 310,000 tested, 0.51% active; AID 1511, 2009; dofetilide IC70 present;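 active = activation above the mean of controls blocked by dofetilide plus 5 SD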;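 also: thallium influx through hERG after potassium depolarization seen as dye fluorescence rise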
KCNQ1 block = inhibitors of human KCNQ1 channel, primary screen, cell-based, thallium flux, high-throughput. B-score at 10 µM. CHO-K1 KCNQ1, FluxOR thallium flux fluorescence; active compounds read high. 310,000 tested, 1.3% active. Potassium voltage-gated channel subfamily KQT member 1 (Homo sapiens), P51787. AID 2642, 2010;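 active = compounds whose thallium flux B-score, printed positive for inhibition, exceeds three library SD while starting fluorescence stays within three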;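 also: channel opened by potassium depolarization with thallium stimulus after 20 min compound exposure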
KCNK9 inh = KCNK9 potassium channel inhibitors, primary screen, HEK293 cells, thallium flux; Potassium channel subfamily K member 9 (Homo sapiens), Q9NPC2; FluxOR thallium flux fluorescence; active compounds read low; B-score at 10 µM; 310,000 tested, 1.2% active;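 active = ratio B-score over 3 SD below the library mean, with starting fluorescence within 5 SD of its mean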;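 also: negative B-score means less thallium flux so channel inhibition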
KCNQ1 block val = KCNQ1 potassium channel inhibitors, confirmation, cell-based, Tl flux, duplicate | AID 588353, 2011 | 1,600 tested, 93% active | shares compounds with KCNQ1 block | inhibition, % at 10 µM | KCNQ1 cell line, FluxOR thallium flux fluorescence;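 active = primary screen active, with duplicate mean exceeding buffer control mean plus 3 SD of buffer wells, cut at about 28% in these data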;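 also: 0% = buffer control ratio and 100% = XE991 inhibitor control ratio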
CHO KCNQ1 ctr = thallium flux effects in parental CHO cells, counter-screen for KCNQ1 inhibitor project, cell-based, Tl flux | fluorescence ratio (Tl flux) at 10 µM | shares compounds with KCNQ1 block | 1,600 tested, 21% active | AID 588366, 2011 | parental CHO-K1, FluxOR thallium flux fluorescence ratio; active compounds read low; zero means no signal rise above baseline;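 active = mean of duplicate thallium-flux fluorescence ratios in parental host cells more than 5 SD below the buffer control mean, cut at about 0.38 in these data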;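 also: ratio is peak minus minimum fluorescence divided by baseline fluorescence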
KCNQ1 APC inh = KCNQ1 channel inhibitors, confirmation, orthogonal assay, cell-based, automated electrophysiology; 490 tested, 20% active; AID 624120, 2012; shares compounds with KCNQ1 block; calls only at 10 µM; KCNQ1-CHO cells, automated patch clamp current;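 active = KCNQ1 current drop exceeding 3 SD of negative control wells, seen in both duplicate runs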;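 also: steady state current during a 2 s step from -80 to +40 mV; negative values mean current inhibition and positive values mean potentiation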
KCNQ2 spec = KCNQ2 channel inhibition, selectivity assay for KCNQ1 inhibitor project, cell-based. shares compounds with KCNQ1 block. KCNQ2 cells, FluxOR thallium flux fluorescence. inhibition, % at 10 µM. 1,600 tested, 71% active. AID 651746, 2012;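 active = mean percent inhibition of the KCNQ2 thallium signal more than 5 SD above the buffer-only control wells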;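 also: KCNQ2 expressed in CHO cells; 0% = buffer control wells and 100% = XE-991 inhibitor control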
KCNQ1 KCNE1 spec = KCNQ1/KCNE1 channel inhibition, selectivity assay for KCNQ1 inhibitor project, CHO-K1 cells, thallium flux, FluxOR; shares compounds with KCNQ1 block; FluxOR thallium flux fluorescence; inhibition, % at 10 µM; 1,600 tested, 77% active;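 active = mean percent inhibition of duplicate wells above the buffer-only control mean plus 3 SD of those controls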;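 also: 0% = buffer only wells and 100% = XE-991 inhibitor control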
An asterisk follows results filed as active; i = inactive; . = no result given; + = active, no number.

SMILES	KCNK3 inh	Kir21 inh	KCNQ1 pot	hERG protect	KCNQ1 block	KCNK9 inh	KCNQ1 block val	CHO KCNQ1 ctr	KCNQ2 spec	KCNQ1 KCNE1 spec	others
C=CCN=C1CCCc2c1[nH]c1ccc(C)cc21	i	-0.54	i	-15	6*	i	54*	0.47	i	46%*
COc1ccc(CCN=C(N)NS(=O)(=O)c2ccc(C)c(C)c2)cc1	i	-0.94	i	-6	i	i	.	.	.	.
Cn1c(=O)c2sccc2n2c(CCCC(=O)N3CCCCC3)nnc12	i	-0.97	i	-14	i	i	.	.	.	.
COc1ccc(-n2cc(-c3ccccc3)nc2SC)cc1	i	0.07	i	-15	6*	i	94*	0.42	86%*	130%*	KCNQ1 APC inh=i
COCc1nc2oc3ccc(F)cc3c(=O)c2cc1C(=O)OC	i	0.03	i	-9	i	i	.	.	.	.
CC(C)(C)CC(=O)O/N=C(\N)c1ccncc1	i	1.4	i	-6	i	i	.	.	.	.
O=C1CCc2cc(S(=O)(=O)NCc3ccc(F)cc3)cc3c2N1CCC3	i	-3.1	i	-19	i	i	.	.	.	.
CC(C)C(=O)NC(=S)Nc1ccc(S(=O)(=O)N(C)Cc2ccccc2)cc1	i	-0.29	i	-9	11*	i	117*	0.42	104%*	196%*	KCNQ1 APC inh=i
N#C/C(=C/c1ccc(-c2ccc(S(=O)(=O)N3CCOCC3)cc2)o1)C(=O)NC1CC1	i	.	.	.	.	.	.	.	.	.
O=C(Nc1ccc(Cl)c(Cl)c1)Nc1ccccc1O	i	0.44	i	-20	7*	i	72*	0.57	i	66%*
CCOc1ccccc1N1CCN(S(=O)(=O)c2ccc3c4c(cccc24)C(=O)N3)CC1	i	0.21	i	-7	7*	i	69*	0.49	i	79%*
CCC(=O)c1cn(CC(=O)Nc2ccc(C)cc2C)c2ccccc12	i	1	i	4	i	i	.	.	.	.
COc1ccc(-c2csc3nc(C)nc(N4CCCCC4)c23)cc1OC	i	-0.02	i	-10	6*	i	54*	0.42	100%*	87%*
Cc1ccccc1OCC(O)CN(Cc1ccccc1O)C1CCCCC1 (centres undefined)	i	-0.09	i	-15	12*	i	90*	0.41	120%*	140%*	KCNQ1 APC inh=+
CCOC(=O)C1=C(C)N(C)C(C)=C(C(=O)OCC)C1c1ccc(C(=O)OC)cc1	i	0.35	i	-7	6*	i	106*	0.3*	115%*	151%*
COc1cc(CN2CCN(CC3CC3)CC2CCO)cc(OC)c1 (centres undefined)	i	0.56	i	1	i	i	.	.	.	.
COc1ncnc2c1sc1nc(-c3ccccc3)c3c(c12)CCCC3	i	0	i	-13	10*	i	103*	0.42	96%*	131%*	KCNQ1 APC inh=i
CC(C)(C)c1ccc(OCCC(=O)OCC(=O)N2c3ccccc3NC(=O)C2(C)C)cc1	i	1.7	i	-32	7*	i	120*	0.29*	140%*	56%*
Cc1ccc(C2(CCNS(=O)(=O)c3ccc(C)cc3)CCOC(C(C)C)C2)cc1 (centres undefined)	i	-0.37	i	-12	8*	i	94*	0.42	83%*	98%*	KCNQ1 APC inh=i
CCn1c(SCC(=O)OC)nc2sc3c(c2c1=O)CCC3	i	-0.51	i	-3	i	i	.	.	.	.
FC(F)(F)c1cccc(NC(=S)NCc2ccccn2)c1	i	-0.84	i	-4	i	i	.	.	.	.
S=C(NCc1ccco1)Nc1ccc(Oc2ccccc2)cc1	i	-0.01	i	-18	8*	i	45*	0.43	59%*	66%*
Cc1cc(OCC(=O)Nc2ccncc2)ccc1Br	i	0.66	i	-14	13*	i	72*	0.54	i	i
Oc1cccc(NC(=S)Nc2ccc(SC(F)F)cc2)c1	i	-0.11	i	-13	10*	i	68*	0.53	i	90%*
COc1cc(CSC)nc(-c2ccccc2)n1	i	0.34	i	-6	i	i	.	.	.	.
Cc1csc(NC(=O)C(Cc2ccccc2)n2cccc2)n1 (centres undefined)	i	0.39	i	-18	13*	i	54*	0.45	62%*	86%*
O=C(NNC(=O)C1CCN(c2ncccn2)CC1)c1ccc(F)cc1	i	1.1	i	2	i	i	.	.	.	.
CCOC(=O)c1oc2ccc(S(=O)(=O)n3nc(-c4cc(OC)c(OC)c(OC)c4)cc3N)cc2c1C	i	-0.82	i	-36	7*	i	62*	0.42	71%*	110%*
O=C(CCCc1c[nH]c2ccccc12)NCC1COc2ccccc2O1 (centres undefined)	i	0	i	-9	10*	i	62*	0.44	74%*	78%*

Screening data: PubChem BioAssay, Johns Hopkins Ion Channel Center
